Measured values: ChEMBL document CHEMBL1135601, “Synthesis and biolocalization of water-soluble sapphyrins” (J Med Chem, 2002)

Assays:
[1] = Biodistribution after day 9 in mouse tumor; assay type: ADME, organism-based
Procedure, shortened: (§1)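 Female outbred CD-1 nude mice (18-20 g) bearing subcutaneous human pancreatic adenocarcinoma UB 290896 (2 × 2 mm pieces, right flank; used at tumor diameter 4.5-5.5 mm). Aqueous solution (∼1 mmol L-1) given subcutaneously at 15 µmol kg-1 per day for 3 days. Mice killed 1, 3, 6 or 9 days after the last injection. Five mice per time point, plus 5 noninjected controls.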

[2] = Biodistribution after day 1 in mouse tumor; assay type: ADME, organism-based; procedure, shortened: as §1
[3] = Biodistribution after day 3 in mouse blood; assay type: ADME, organism-based; procedure, shortened: as §1
[4] = Biodistribution after day 3 in mouse brain; assay type: ADME, organism-based; procedure, shortened: as §1
[5] = Biodistribution after day 3 in mouse heart; assay type: ADME, organism-based; procedure, shortened: as §1
[6] = Biodistribution after day 3 in mouse kidney; assay type: ADME, organism-based; procedure, shortened: as §1
[7] = Biodistribution after day 3 in mouse liver; assay type: ADME, organism-based; procedure, shortened: as §1
[8] = Biodistribution after day 3 in mouse lung; assay type: ADME, organism-based; procedure, shortened: as §1
[9] = Biodistribution after day 3 in mouse muscle; assay type: ADME, organism-based, Muscle tissue; procedure, shortened: as §1
[10] = Biodistribution after day 3 in mouse spleen; assay type: ADME, organism-based; procedure, shortened: as §1
[11] = Biodistribution after day 3 in mouse tumor; assay type: ADME, organism-based; procedure, shortened: as §1
[12] = Biodistribution after day 6 in mouse blood; assay type: ADME, organism-based; procedure, shortened: as §1
[13] = Biodistribution after day 6 in mouse brain; assay type: ADME, organism-based; procedure, shortened: as §1
[14] = Biodistribution after day 6 in mouse heart; assay type: ADME, organism-based; procedure, shortened: as §1
[15] = Biodistribution after day 6 in mouse kidney; assay type: ADME, organism-based; procedure, shortened: as §1
[16] = Biodistribution after day 6 in mouse lung; assay type: ADME, organism-based; procedure, shortened: as §1
[17] = Biodistribution after day 6 in mouse muscle; assay type: ADME, organism-based, Muscle tissue; procedure, shortened: as §1
[18] = Biodistribution after day 6 in mouse spleen; assay type: ADME, organism-based; procedure, shortened: as §1
[19] = Biodistribution after day 6 in mouse tumor; assay type: ADME, organism-based; procedure, shortened: as §1
[20] = Biodistribution after day 9 in mouse blood; assay type: ADME, organism-based; procedure, shortened: as §1
[21] = Biodistribution after day 9 in mouse brain; assay type: ADME, organism-based; procedure, shortened: as §1
[22] = Biodistribution after day 9 in mouse heart; assay type: ADME, organism-based; procedure, shortened: as §1
[23] = Biodistribution after day 9 in mouse kidney; assay type: ADME, organism-based; procedure, shortened: as §1
[24] = Biodistribution after day 9 in mouse liver; assay type: ADME, organism-based; procedure, shortened: as §1
[25] = Biodistribution after day 9 in mouse lung; assay type: ADME, organism-based; procedure, shortened: as §1
[26] = Biodistribution after day 9 in mouse muscle; assay type: ADME, organism-based, Muscle tissue; procedure, shortened: as §1
[27] = Biodistribution after day 9 in mouse spleen; assay type: ADME, organism-based; procedure, shortened: as §1
[28] = Biodistribution after day 1 in mouse blood; assay type: ADME, organism-based; procedure, shortened: as §1
[29] = Biodistribution after day 1 in mouse brain; assay type: ADME, organism-based; procedure, shortened: as §1
[30] = Biodistribution after day 1 in mouse heart; assay type: ADME, organism-based; procedure, shortened: as §1
[31] = Biodistribution after day 1 in mouse kidney; assay type: ADME, organism-based; procedure, shortened: as §1
[32] = Biodistribution after day 1 in mouse liver; assay type: ADME, organism-based; procedure, shortened: as §1
[33] = Biodistribution after day 1 in mouse lung; assay type: ADME, organism-based; procedure, shortened: as §1
[34] = Biodistribution after day 1 in mouse muscle; assay type: ADME, organism-based, Muscle tissue; procedure, shortened: as §1
[35] = Biodistribution after day 1 in mouse spleen; assay type: ADME, organism-based; procedure, shortened: as §1
[36] = Biodistribution after day 6 in mouse liver; assay type: ADME, organism-based; procedure, shortened: as §1

Row | SMILES | concentration at 1 day [2] [ng/g] | concentration at 3 day [3] [ng/g] | concentration at 3 day [4] [ng/g] | concentration at 3 day [5] [ng/g] | concentration at 3 day [6] [ng/g] | concentration at 3 day [7] [ng/g] | concentration at 3 day [8] [ng/g] | concentration at 3 day [9] [ng/g] | concentration at 3 day [10] [ng/g] | concentration at 3 day [11] [ng/g] | concentration at 6 day [12] [ng/g] | concentration at 6 day [13] [ng/g] | concentration at 6 day [14] [ng/g] | concentration at 6 day [15] [ng/g] | concentration at 6 day [16] [ng/g] | concentration at 6 day [17] [ng/g] | concentration at 6 day [18] [ng/g] | concentration at 6 day [19] [ng/g] | concentration at 1 day [28] [ng/g] | concentration at 1 day [29] [ng/g] | further results
1 | C=CC1=C(C)c2cc3nc(cc4[nH]c(cc5[nH]c(cc1n2)c(C)c5CCC(=O)NC1C(O)OC(CO)C(O)C1O)c(CCC(=O)NC1C(O)OC(CO)C(O)C1O)c4C)C(C=C)=C3C (stereo not given) [PORPHYRIN] | 34000 | 900 | 410 | 1450 | 3100 | 800 | 1700 | 4200 | 16000 | 131000 | 980 | 320 | 1700 | 4300 | 1400 | 5100 | 12000 | 260000 | 1090 | 420 | concentration at 9 day [1]: 37000 ng/g; concentration at 9 day [20]: 800 ng/g; concentration at 9 day [21]: 370 ng/g; concentration at 9 day [22]: 2400 ng/g; concentration at 9 day [23]: 510 ng/g; concentration at 9 day [24]: 960 ng/g; concentration at 9 day [25]: 2300 ng/g; concentration at 9 day [26]: 3600 ng/g; concentration at 9 day [27]: 9000 ng/g; concentration at 1 day [30]: 2700 ng/g; concentration at 1 day [31]: 700 ng/g; concentration at 1 day [32]: 1100 ng/g; concentration at 1 day [33]: 2000 ng/g; concentration at 1 day [34]: 3500 ng/g; concentration at 1 day [35]: 22000 ng/g; concentration at 6 day [36]: 1320 ng/g
2 | CCC1=C(CC)c2cc3[nH]c(cc4[nH]c(c(C)c4CC)c4[nH]c(cc5nc(cc1n2)C(CCC(=O)NCCOCCOCCN)=C5C)c(CC)c4C)c(C)c3CCC(=O)NCCOCCOCCN | 4200 | 3020 | 5000 | 15500 | 6800 | 25000 | 19000 | 29000 | 11000 | 114000 | 2450 | 2400 | 9200 | 3800 | 7000 | 45000 | 3300 | 51000 | 1690 | 500 | concentration at 1 day [30]: 2000 ng/g; concentration at 1 day [31]: 640 ng/g; concentration at 1 day [32]: 210 ng/g; concentration at 1 day [33]: 1700 ng/g; concentration at 1 day [34]: 1900 ng/g; concentration at 1 day [35]: 1300 ng/g; concentration at 6 day [36]: 4200 ng/g
3 | CCc1c(CC)c2cc3nc(cc4[nH]c(c(C)c4CC)c4[nH]c(cc5nc(cc1[nH]2)C(CCC(=O)NCCN(CCN)CCN)=C5C)c(CC)c4C)C(C)=C3CCC(=O)NCCN(CCN)CCN | 58000 | 3400 | 400 | 10700 | 5700 | 13000 | 13000 | 36000 | 8000 | 89000 | 1170 | 160 | 5200 | 1700 | 3200 | 22000 | 3900 | 49000 | 950 | 870 | concentration at 1 day [30]: 3100 ng/g; concentration at 1 day [31]: 2800 ng/g; concentration at 1 day [32]: 1030 ng/g; concentration at 1 day [33]: 2500 ng/g; concentration at 1 day [34]: 3600 ng/g; concentration at 1 day [35]: 4100 ng/g; concentration at 6 day [36]: 10000 ng/g
4 | CCc1c(CC)c2cc3nc(cc4[nH]c(c(C)c4CC)c4[nH]c(cc5nc(cc1[nH]2)C(CCC(=O)NCCOCCOCCO)=C5C)c(CC)c4C)C(C)=C3CCC(=O)NCCOCCOCCO | 22000 | 9300 | 4300 | 7800 | 59000 | 61000 | 11000 | 9300 | 11000 | 130000 | 3400 | 4300 | 4800 | 52000 | 19000 | 3400 | 14000 | 180000 | 7000 | 2700 | concentration at 1 day [30]: 8000 ng/g; concentration at 1 day [31]: 3100 ng/g; concentration at 1 day [32]: 14000 ng/g; concentration at 1 day [33]: 13000 ng/g; concentration at 1 day [34]: 10000 ng/g; concentration at 1 day [35]: 4600 ng/g; concentration at 6 day [36]: 16000 ng/g
5 | CCc1c(CC)c2cc3nc(cc4[nH]c(c(C)c4CC)c4[nH]c(cc5nc(cc1[nH]2)C(CCC(=O)N(CCO)CCO)=C5C)c(CC)c4C)C(C)=C3CCC(=O)N(CCO)CCO [SAPPHYRIN] | 109000 | 900 | 270 | 960 | 330 | 1500 | 710 | 760 | 1390 | 220000 | 500 | 290 | 760 | 460 | 710 | 710 | 960 | 130000 | 500 | 240 | concentration at 1 day [30]: 950 ng/g; concentration at 1 day [31]: 440 ng/g; concentration at 1 day [32]: 1420 ng/g; concentration at 1 day [33]: 480 ng/g; concentration at 1 day [34]: 1020 ng/g; concentration at 1 day [35]: 1290 ng/g; concentration at 6 day [36]: 1200 ng/g
6 | CCc1c(CC)c2cc3nc(cc4[nH]c(c(C)c4CC)c4[nH]c(cc5nc(cc1[nH]2)C(CCC(=O)NC1C(O)OC(CO)C(O)C1O)=C5C)c(CC)c4C)C(C)=C3CCC(=O)NC1C(O)OC(CO)C(O)C1O (stereo not given) | 32000 | 2000 | 770 | 9000 | 1900 | 430 | 8000 | 21000 | 7800 | 66000 | 2200 | 750 | 6400 | 1500 | 6000 | 17000 | 8000 | 330000 | 1440 | 550 | concentration at 9 day [1]: 23000 ng/g; concentration at 9 day [20]: 1500 ng/g; concentration at 9 day [21]: 520 ng/g; concentration at 9 day [22]: 6000 ng/g; concentration at 9 day [23]: 2800 ng/g; concentration at 9 day [24]: 470 ng/g; concentration at 9 day [25]: 8000 ng/g; concentration at 9 day [26]: 11000 ng/g; concentration at 9 day [27]: 9700 ng/g; concentration at 1 day [30]: 5400 ng/g; concentration at 1 day [31]: 1100 ng/g; concentration at 1 day [32]: 290 ng/g; concentration at 1 day [33]: 4900 ng/g; concentration at 1 day [34]: 8000 ng/g; concentration at 1 day [35]: 3600 ng/g; concentration at 6 day [36]: 370 ng/g
